Experimental data taken from ChEMBL document CHEMBL1287796, “Discovery of new chemotype dipeptidyl peptidase IV inhibitors having (R)-3-amino-3-methyl piperidine as a pharmacophore” (Bioorg Med Chem Lett, 2010).
Active and inactive are the calls of the source. No cut-off for these calls is given here.

Tests used:
Dipeptidyl peptidase 8 = Dipeptidyl peptidase 8 (Homo sapiens, UniProt Q6V1X1); experiment: Inhibition of DPP8
Cytochrome P450 3A4 = Cytochrome P450 3A4 (Homo sapiens, UniProt P08684); experiment: Inhibition of CYP3A4 in human liver microsomes after 10 mins; assay type: ADME, Microsome
Outline: (§1)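 Human liver microsomes incubated with test compound and NADPH for 10 min; CYP isoform inhibition reported as IC50.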

Dipeptidyl peptidase 9 = Dipeptidyl peptidase 9 (Homo sapiens, UniProt Q86TI2); experiment: Inhibition of DPP9
Cytochrome P450 2D6 = Cytochrome P450 2D6 (Homo sapiens, UniProt P10635); experiment: Inhibition of CYP2D6 in human liver microsomes after 10 mins; assay type: ADME, Microsome; outline: as §1
Cytochrome P450 1A2 = target: T1, Cytochrome P450 1A2 (Homo sapiens, UniProt P05177); experiment: Inhibition of CYP1A2 in human liver microsomes after 10 mins; assay type: ADME, Microsome; outline: as §1
T1 sequence (P05177 whole entry): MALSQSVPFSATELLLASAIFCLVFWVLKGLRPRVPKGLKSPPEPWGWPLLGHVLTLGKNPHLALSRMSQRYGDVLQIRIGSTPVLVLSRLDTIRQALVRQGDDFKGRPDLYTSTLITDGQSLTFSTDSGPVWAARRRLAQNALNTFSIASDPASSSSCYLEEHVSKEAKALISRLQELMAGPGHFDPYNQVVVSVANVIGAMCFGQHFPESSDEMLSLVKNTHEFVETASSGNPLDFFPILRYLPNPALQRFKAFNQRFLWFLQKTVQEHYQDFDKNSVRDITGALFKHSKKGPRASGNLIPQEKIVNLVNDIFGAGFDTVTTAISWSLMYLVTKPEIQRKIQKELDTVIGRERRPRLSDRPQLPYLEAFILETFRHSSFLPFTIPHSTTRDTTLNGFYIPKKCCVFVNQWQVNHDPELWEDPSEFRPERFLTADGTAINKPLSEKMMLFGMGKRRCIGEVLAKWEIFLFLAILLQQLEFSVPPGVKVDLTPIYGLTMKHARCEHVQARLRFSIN

Liver microsomes [1] = experiment: Metabolic stability in human liver microsomes at 10 uM after 39 mins; assay type: ADME, Microsome; details: 0.5 h, in the assay text read “30 mins” for “39 mins”
Outline: (§2)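 Compound incubated for 30 min with hepatic microsomes (human or rat) plus NADPH. Metabolic stability is expressed as clearance in ml/min/mg protein.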

Liver microsomes [2] = experiment: Metabolic stability in rat liver microsomes at 10 uM after 39 mins; assay type: ADME, Microsome; details: 0.5 h, in the assay text read “30 mins” for “39 mins”; outline: as §2
Rattus norvegicus [3] = species: Rattus norvegicus; details: Zucker-Fatty, 1 mg/kg
Rattus norvegicus [4] = species: Rattus norvegicus; details: Zucker-Fatty, 1 mg/kg; remark: listed apart in the source
[5] = Tmax in rat at 1 mg/kg, iv and 10 mg/kg, po; assay type: ADME, organism-based; details: in vivo
[6] = Volume of distribution at steady state in rat at 1 mg/kg, iv; assay type: ADME, organism-based; design: dose 1 mg/kg, route intravenous; details: in vivo, read-out: Vdss
[7] = Half life in rat at 10 mg/kg, po; assay type: ADME, organism-based; design: dose 10 mg/kg, route oral; details: in vivo
[8] = Oral bioavailability in rat at 10 mg/kg; assay type: ADME, organism-based; details: in vivo
[9] = Clearance in rat at 1 mg/kg, iv; assay type: ADME, organism-based; design: dose 1 mg/kg, route intravenous; details: in vivo
[10] = Protein binding in human serum; assay type: ADME, cell-free; details: read-out: PB (converted)
[11] = Lipophilicity, log P of the compound; assay type: physicochemical; details: octanol/water

Sequence of Dipeptidyl peptidase 8 (Q6V1X1 whole entry): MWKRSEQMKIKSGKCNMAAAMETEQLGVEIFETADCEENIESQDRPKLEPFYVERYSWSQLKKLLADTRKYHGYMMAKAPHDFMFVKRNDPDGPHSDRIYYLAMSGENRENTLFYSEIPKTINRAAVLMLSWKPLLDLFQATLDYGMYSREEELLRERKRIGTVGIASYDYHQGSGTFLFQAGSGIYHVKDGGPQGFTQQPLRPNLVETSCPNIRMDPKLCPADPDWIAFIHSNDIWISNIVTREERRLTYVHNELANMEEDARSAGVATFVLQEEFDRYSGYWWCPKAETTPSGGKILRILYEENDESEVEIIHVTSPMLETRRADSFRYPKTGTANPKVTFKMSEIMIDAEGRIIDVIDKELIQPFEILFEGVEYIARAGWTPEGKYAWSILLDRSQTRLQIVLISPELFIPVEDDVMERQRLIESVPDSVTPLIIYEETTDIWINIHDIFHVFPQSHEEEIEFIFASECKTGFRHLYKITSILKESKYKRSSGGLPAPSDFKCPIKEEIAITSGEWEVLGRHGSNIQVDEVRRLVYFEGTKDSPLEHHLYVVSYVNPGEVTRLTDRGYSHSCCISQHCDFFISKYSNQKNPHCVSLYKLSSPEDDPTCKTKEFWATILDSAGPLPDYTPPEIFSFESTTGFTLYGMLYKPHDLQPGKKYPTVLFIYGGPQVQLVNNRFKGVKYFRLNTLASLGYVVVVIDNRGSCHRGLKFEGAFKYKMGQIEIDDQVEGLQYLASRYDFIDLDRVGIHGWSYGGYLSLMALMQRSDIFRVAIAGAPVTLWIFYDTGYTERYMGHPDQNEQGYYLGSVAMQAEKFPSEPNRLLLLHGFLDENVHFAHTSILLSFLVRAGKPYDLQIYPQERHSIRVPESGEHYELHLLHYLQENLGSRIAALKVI
Sequence of Cytochrome P450 3A4 (P08684 whole entry, canonical isoform): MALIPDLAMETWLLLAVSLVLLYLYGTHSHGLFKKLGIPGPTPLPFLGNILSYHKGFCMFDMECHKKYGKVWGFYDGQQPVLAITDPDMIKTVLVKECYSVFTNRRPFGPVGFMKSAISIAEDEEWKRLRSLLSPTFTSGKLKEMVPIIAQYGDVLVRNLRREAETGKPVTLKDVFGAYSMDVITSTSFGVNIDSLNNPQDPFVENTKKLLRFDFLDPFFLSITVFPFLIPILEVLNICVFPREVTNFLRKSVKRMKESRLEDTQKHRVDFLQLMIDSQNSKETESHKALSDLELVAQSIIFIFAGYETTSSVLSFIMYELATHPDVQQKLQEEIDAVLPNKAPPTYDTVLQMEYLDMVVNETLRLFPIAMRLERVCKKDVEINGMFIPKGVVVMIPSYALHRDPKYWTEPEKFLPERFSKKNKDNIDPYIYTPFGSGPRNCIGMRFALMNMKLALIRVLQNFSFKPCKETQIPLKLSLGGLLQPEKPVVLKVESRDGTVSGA
Sequence of Cytochrome P450 2D6 (P10635 whole entry): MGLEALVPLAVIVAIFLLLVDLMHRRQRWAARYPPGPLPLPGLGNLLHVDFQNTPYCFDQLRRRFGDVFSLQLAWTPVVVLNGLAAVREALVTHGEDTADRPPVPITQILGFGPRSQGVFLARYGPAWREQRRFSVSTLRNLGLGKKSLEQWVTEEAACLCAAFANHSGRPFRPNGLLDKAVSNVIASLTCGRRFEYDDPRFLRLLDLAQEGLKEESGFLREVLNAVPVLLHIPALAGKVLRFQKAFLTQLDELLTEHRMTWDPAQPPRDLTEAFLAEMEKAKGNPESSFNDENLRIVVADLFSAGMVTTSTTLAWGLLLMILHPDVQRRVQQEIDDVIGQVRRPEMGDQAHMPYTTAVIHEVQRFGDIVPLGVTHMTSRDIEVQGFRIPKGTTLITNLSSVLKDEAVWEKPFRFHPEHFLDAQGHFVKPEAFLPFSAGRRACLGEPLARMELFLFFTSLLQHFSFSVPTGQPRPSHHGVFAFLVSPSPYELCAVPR
Sequence of Dipeptidyl peptidase 9 (Q86TI2 whole entry): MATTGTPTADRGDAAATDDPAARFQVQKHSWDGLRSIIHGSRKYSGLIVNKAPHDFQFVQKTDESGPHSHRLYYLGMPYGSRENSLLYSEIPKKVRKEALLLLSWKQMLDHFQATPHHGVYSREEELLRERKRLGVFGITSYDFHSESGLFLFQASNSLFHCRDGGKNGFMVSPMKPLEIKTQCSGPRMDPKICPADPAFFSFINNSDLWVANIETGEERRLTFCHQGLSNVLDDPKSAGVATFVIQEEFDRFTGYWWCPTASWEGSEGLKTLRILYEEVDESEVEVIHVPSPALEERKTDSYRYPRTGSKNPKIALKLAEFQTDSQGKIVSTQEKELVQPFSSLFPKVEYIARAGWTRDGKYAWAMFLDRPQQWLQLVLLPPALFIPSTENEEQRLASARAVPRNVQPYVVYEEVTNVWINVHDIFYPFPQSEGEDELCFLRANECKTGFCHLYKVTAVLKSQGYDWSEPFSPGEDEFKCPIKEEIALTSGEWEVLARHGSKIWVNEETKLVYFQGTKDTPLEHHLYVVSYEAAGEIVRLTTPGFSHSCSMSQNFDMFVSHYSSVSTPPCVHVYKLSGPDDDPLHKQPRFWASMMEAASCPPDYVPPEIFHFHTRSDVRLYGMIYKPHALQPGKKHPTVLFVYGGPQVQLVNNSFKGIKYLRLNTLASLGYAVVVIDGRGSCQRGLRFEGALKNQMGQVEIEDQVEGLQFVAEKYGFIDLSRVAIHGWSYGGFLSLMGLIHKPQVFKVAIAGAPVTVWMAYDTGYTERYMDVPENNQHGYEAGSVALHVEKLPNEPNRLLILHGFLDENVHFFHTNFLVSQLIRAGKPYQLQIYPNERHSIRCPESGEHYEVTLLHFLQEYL

IC50 (Dipeptidyl peptidase 8) | IC50 (Cytochrome P450 3A4) | IC50 (Dipeptidyl peptidase 9) | IC50 (Cytochrome P450 2D6) | IC50 (Cytochrome P450 1A2) | Microsomal clearance (Liver microsomes [1]) | Microsomal clearance (Liver microsomes [2]) | SMILES | further results
> 10 µM | 9.4 µM | > 10 µM | 0.4 µM | 26.8 µM | 21 µL/min/mg | < 10 µL/min/mg | CCn1c(=O)n(C)c(=O)c2c1cc(N1CCC[C@@](C)(N)C1)n2Cc1cc(F)ccc1C#N.Cl | 
> 10 µM |  | > 10 µM |  |  |  |  | Cn1cnc2cc(N3CCC[C@@](C)(N)C3)n(Cc3cc(F)ccc3C#N)c2c1=O | 
> 10 µM | 20.2 µM | > 10 µM | > 40 µM | > 40 µM | 56 µL/min/mg | 13 µL/min/mg | Cc1ccc(F)cc1Cn1c(N2CCC[C@@](C)(N)C2)cc2c1c(=O)n(C)c(=O)n2C.Cl | inhibition (Rattus norvegicus [3]): Active; inhibition (Rattus norvegicus [4]): Active; Tmax [5]: 3 h; Vd [6]: 14.4 L/kg; half-life [7]: 4.69 h; bioavailability [8]: 69.3%; clearance [9]: 51.5 mL/min/kg; fraction unbound [10]: 0.049
> 10 µM | 13.4 µM | > 10 µM | < 0.165 µM | 26.3 µM | 19 µL/min/mg | < 10 µL/min/mg | CN(C)C(=O)Cn1c(=O)n(C)c(=O)c2c1cc(N1CCC[C@@](C)(N)C1)n2Cc1cc(F)ccc1Cl.Cl | 
> 10 µM | 11.9 µM | > 10 µM | 14.3 µM | > 40 µM | 48 µL/min/mg | 264 µL/min/mg | Cc1ccc(F)cc1Cn1c(N2CCC[C@@](C)(N)C2)cc2ncn(C)c(=O)c21.Cl | 
> 10 µM |  | > 10 µM |  |  |  |  | Cn1cnc2cc(N3CCC[C@@](C)(N)C3)n(Cc3cc(F)ccc3Cl)c2c1=O | 
> 10 µM | 7.7 µM | > 10 µM | 0.2 µM | > 40 µM | 16 µL/min/mg | 17 µL/min/mg | Cl.Cn1c(=O)c2c(cc(N3CCC[C@@](C)(N)C3)n2Cc2cc(F)ccc2Cl)n(CCCO)c1=O | 
> 10 µM |  | > 10 µM |  |  |  |  | Cn1c(=O)c2c(cc(N3CCC[C@@](C)(N)C3)n2Cc2ccccc2C#N)n(C)c1=O | logP [11]: 0.28
> 10 µM | 10.2 µM | > 10 µM | 3.4 µM | > 40 µM | 82 µL/min/mg | 46 µL/min/mg | Cl.Cn1c(=O)c2c(cc(N3CCC[C@@](C)(N)C3)n2Cc2cc(F)ccc2Cl)n(C)c1=O | 
> 10 µM |  | > 10 µM |  |  |  |  | Cn1cnc2cc(N3CCC[C@@](C)(N)C3)n(Cc3ccccc3C#N)c2c1=O | 
> 10 µM |  | > 10 µM |  |  |  |  | CCOCCCn1c(=O)n(C)c(=O)c2c1cc(N1CCC[C@@](C)(N)C1)n2Cc1cc(F)ccc1Cl | 
